# Many of the other results were omitted from the sample, so hits are more common in it than they were.
# PolyA inhibitor = inhibitors of polyadenylation in S. cerevisiae; S. cerevisiae SKY197-pL101 polyadenylation reporter, beta-gal luminescence; efflux-impaired pdr1/pdr3 knockout yeast; score 100 = 6 SD above DMSO; activity score, % at 12 µM; 300,000 tested, 0.02% active; AID 1875;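 active = lowest replicate activity score at least 50, where 100 means six control SD above control mean; inconclusive = lowest score under 50 but half or more replicates reach 50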;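 also: yeast exposed to compound for 9 h at 30 °C; higher score means more reporter readthrough which indicates perturbed polyadenylation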
# T cruzi repl = blocks replication of Trypanosoma cruzi; T. cruzi beta-gal in NIH3T3, luminescence, 90 h; inhibition, % (no concentration beside the values); 300,000 tested, 1.4% active; AID 1885;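 active = mean inhibition across valid replicates above about 55%, limit read from the data; inconclusive = mean below that limit but half or more replicates reach it; inactive = mean below it, under half of replicates reach it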;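 also: signal also drops with host cell toxicity which is not excluded here; higher percent means less beta-gal luminescence so fewer parasites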
#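 Material: NIH/3T3 host cells with β-galactosidase reporter T. cruzi; Input: 5,000 host fibroblasts per well; Medium: DMEM, 2% fetal bovine serum; Compound: 50 nL DMSO compound solution per well; Schedule: 3 h host attachment, then at least 90 h co-culture; Detection: luminescent β-galactosidase signal after 60 min lysis.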
# Lmaj promast = Leishmania major promastigote growth inhibition | Leishmania major promastigotes, resazurin fluorescence viability | inhibition, % at 10 µM | 200,000 tested, 9% active | AID 1063; in the data active = inhibition above about 50%;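 also: promastigotes grown with compound for 44 hours at 28 °C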
# NALP1 yeast inh = inhibitors of NALP1 inflammasome in yeast. inhibition, % at 10 µM. S. cerevisiae NALP1/ASC/caspase-1 growth, X-gal OD620, 72 h. 280,000 tested, 0.61% active; in the data active = inhibition mostly above about 24%, no sharp cut-off; inactive = mostly below about 32%
# Calb FLC = affects C. albicans growth with fluconazole | C. albicans CaCi-2 (fluconazole-resistant clinical isolate) + fluconazole, Alamar Blue growth, 48 h | growth inhibition, % (concentration not given with the values) | 300,000 tested, 0.57% active;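 active = growth inhibition above about 58% in most replicates, limit read from the data, passing the limit was not always enough; inconclusive = exactly half the replicates above a set limit; inactive = most replicates below a set limit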;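 also: all wells also contain fluconazole at 8 µg/ml as a sub-toxic cotreatment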
# NALP3 yeast inh = blocks the NALP3 inflammasome reconstituted in yeast | 330,000 tested, 0.39% active | inhibition, % at 10 µM | Yeast reconstituted NLRP3/ASC/caspase-1, beta-gal luminescence, 24 h | AID 2825;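 active = inhibition of 50% or more; inactive = inhibition below 50%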
# Hits are given with their value; n = inactive; u = inconclusive; x = not tested or not shown.
SMILES,PolyA inhibitor,T cruzi repl,Lmaj promast,NALP1 yeast inh,Calb FLC,NALP3 yeast inh
COc1ccc(CNCc2ccco2)cc1OCc1ccccc1,n,n,99.8,n,n,n
O=C(CN1C(=O)COc2ccccc21)N1CCOCC1,n,n,x,n,n,n
Cc1cc(C)n(C(=O)c2ccc([N+](=O)[O-])cc2[N+](=O)[O-])n1,n,n,99,n,n,n
Cc1c(CC(=O)O)c(=O)oc2c(C)c(OCc3c(F)cccc3Cl)ccc12,n,n,x,n,n,n
O=C(NC(Cc1ccc(F)cc1)C(=O)O)c1ccccc1 (configuration not stated),n,n,70.4,n,n,n
Cc1c(NC(=O)C(C)OC(=O)c2ccc([N+](=O)[O-])s2)c(=O)n(-c2ccccc2)n1C (configuration not stated),n,86,77,n,n,n
COC(=O)c1cc(Br)ccc1NC(=O)CCNC(=O)c1ccco1,n,n,x,n,n,n
O=C(Nc1ccc(-c2nc3ccccc3[nH]2)cc1)c1ccc(N2C(=O)CCC2=O)cc1,n,n,50.0,n,n,n
CCCC(c1nnnn1C(C)(C)CC)N1CCN(C2CCCC2)CC1 (configuration not stated),x,x,n,n,x,n
Cn1c(SCC(=O)c2ccccc2)nnc1-c1cccs1,n,n,x,x,n,n
Cc1cccc(C)c1-n1c(C)cc(/C=N/NC(N)=S)c1C,n,n,96.5,n,n,n
CCOc1cc(CNCCSc2nnnn2C)cc(Br)c1OCc1ccc(F)cc1,n,n,50.3,n,n,n
CC(C)N1CCN(Cc2cnc(-c3ccccc3)s2)CC1CCO (configuration not stated),n,n,x,n,n,n
CC1CC(C)CN(C(=S)Nc2ccc(OC(F)F)cc2)C1 (configuration not stated),n,n,85,n,n,n
CN(CC(=O)Nc1ccccc1Cl)C(=O)CSc1nncn1C,n,n,x,x,n,n
COC(=O)c1cc(S(=O)(=O)NCC2CCN(Cc3ccc(C)cc3)CC2)cn1C,n,n,x,n,n,n
COc1ccccc1N1CCN(C(CNC(=O)c2ccc3c(c2)OCO3)c2cccnc2)CC1 (configuration not stated),n,n,94,n,n,n
C/C(=N\NC(=O)c1cccc(Br)c1)c1cccc(NC(=O)c2ccc(C)o2)c1,n,n,56,n,n,n
OCCC1CN(Cc2ccc(Oc3ncccn3)cc2)CCN1Cc1ccc(F)c(F)c1 (configuration not stated),n,n,x,n,n,n
Cc1cc(S(=O)(=O)N2CCCC(N(C)CCc3ccccn3)C2)c(C)cc1Cl (configuration not stated),n,n,x,n,n,n
CCOc1nc(CC)nc(NC(=O)NS(=O)(=O)c2ccccc2Cl)n1,n,n,n,n,n,n
CC(C)(C)NC(=O)C(=O)NNC(=O)COc1ccc(Br)cc1,n,n,n,n,n,n
COc1ccc(NC(=O)CN(C)C2CCS(=O)(=O)C2)cc1 (configuration not stated),x,x,x,x,x,n
Cc1ccn2c(NC3CCCC3)c(-c3ccncc3)nc2c1,n,n,89,n,n,n
COc1ccc(Cl)cc1NC(=O)NC1CCCCC1,n,n,100,n,n,n
SMILES,PolyA inhibitor,T cruzi repl,Lmaj promast,NALP1 yeast inh,Calb FLC,NALP3 yeast inh
CCc1cccc(OCCCCN(CC)CC)c1,n,n,98,n,n,n
COc1ccc2[nH]c(=O)c(CN(C(=O)NC3CCCCC3)C3CCCC3)cc2c1,n,n,100,n,n,n
C(#Cc1ccccc1)C[N+]1(CC#Cc2ccccc2)CCCC1,n,n,100,n,n,n
CCOc1cc2nc(-c3ccc(OC)c(OC)c3)nc(NCCCN3CCOCC3)c2cc1OC,n,n,54,n,n,n
O=[N+]([O-])c1ccc(N=Nc2c(Cl)cc(O)cc2Cl)cc1,n,n,x,99.0,u,x
COc1cc(/C=N/NC(=O)C(Cc2c[nH]c3ccccc23)NC(=O)OCC(C)C)cc([N+](=O)[O-])c1OCc1ccccc1 (configuration not stated),n,n,91,n,n,n
COc1cc(NC(=O)C2=C(N3CCOCC3)/C(=C\c3ccc(N(C)C)cc3)CCC2)cc(OC)c1OC,n,n,98.0,n,n,n
Cc1c(/C=N/NC(=O)CNc2ccccc2)c2ccccn2c1C(=O)c1ccccc1,n,n,n,n,n,n
COC(=O)[C@@H]1CC[C@H](C)[C@@H](c2ccc(C)cc2)N1C(=O)c1ccc(/C=N/O[C@@H](C)c2cn([C@H](CO)Cc3ccccc3)nn2)cc1,n,62,53,n,n,n
c1ccc(-n2ncc3c(NCc4cccnc4)ncnc32)cc1,n,n,61,n,n,n
Cc1cc(NC(=O)CSc2nccn2-c2cccc(Cl)c2)no1,n,n,x,n,n,n
Cc1ccn2c(Nc3ccccc3C)c(-c3ccncc3)nc2c1,n,61,86,n,n,n
CN(CCOc1ccccc1)C(=O)c1cc(S(=O)(=O)N2CCCCC2)ccc1Cl,n,n,x,x,n,n
CCSC1=NC2(CCCCC2)Nc2sc3c(c21)CCCC3,n,56,100,n,n,n
O=C(NC(=S)NCc1ccccc1)c1ccccc1[N+](=O)[O-],n,n,n,n,n,n
CCOC(=O)C1(Cc2cccc(OC)c2)CCN(Cc2ccccc2OC)CC1,n,n,n,n,n,n
CCc1ccc(CNCCSc2nnnn2C)cc1,n,n,n,n,n,n
Cc1c(Cl)cccc1NC(=O)CNc1cccc(S(=O)(=O)N(C)C)c1,n,n,72,n,u,n
O=C(CNC(=O)c1ccc(F)cc1)N/N=C/c1cc(Br)ccc1OC(=O)/C=C/c1ccco1,n,n,x,x,n,n
CC(C)c1ccc(/C=C2\SC(=O)N(CC(=O)NCCCn3ccnc3)C2=O)cc1,n,n,x,n,n,n
O=C(N/N=C/c1ccccc1)c1cc(=O)[nH]c2ccccc12,n,n,n,n,n,n
O=C(Nc1nc2ccc(SC(F)F)cc2s1)c1ccc(NS(=O)(=O)c2ccc(F)c(F)c2)cc1,n,n,69,n,u,n
C=CCNC(=O)c1onc(CCl)c1C(=O)OC,n,n,101,n,n,n
CN(C)S(=O)(=O)N1CCc2ccccc21,n,n,n,x,n,n
CN(C)S(=O)(=O)c1ccc(N2CCCC2)c(C(=O)Nc2nc(-c3ccc(F)c(F)c3)cs2)c1,n,n,52.5,n,n,n
CCN1C(=O)c2ccccc2Sc2ccc(C(=O)NCCCN(CC(C)C)CC(C)C)cc21,n,n,x,n,n,n
